The text below walks through data of ChEMBL document CHEMBL4837218, “Synthesis and in vitro antitumour activity of 4(R)-methyl-3-O-phosphonomethyl-α-l-threose nucleosides” (Eur J Med Chem, 2021).

In assay [1] the test system is MDA-MB-231. Nature of the assay: Inhibition of PI3K/AKT signalling pathway in human MDA-MB-231 cells assessed as downregulation of AKT phosphorylation at Ser473 residue at 3 to 9 uM measured after 48 hrs by Western blot analysis. The conditions noted are these: dose 3-9 µM. The assay is classed as cell-based. Summed up: (§1)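 After 48 h exposure to compound at several concentrations, cells collected and proteins extracted. SDS-PAGE on 5–15% gels, transfer to nitrocellulose, blocking 2 h in 5% nonfat milk in PBS/0.1% Tween 20, primary antibodies overnight at 4 °C, biotin-conjugated secondary 1 h. Detection on X-ray film; band densitometry.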
(In general: In western blotting, separated proteins are transferred to a membrane and probed.)

For assay [2], the system named is MCF7. Nature of the assay: Cell cycle arrest in human MCF7 cells assessed as accumulation at S phase at 4 uM measured after 48 hrs by propidium iodide staining based flow cytometry (reference value: 25.34 %). The assay is classed as functional. For orientation: Flow cytometry measures light scatter and fluorescence of single cells or particles in a stream.
The test system of assay [3] is MDA-MB-231. Put plainly: Induction of apoptosis in human MDA-MB-231 cells assessed as increase in cleaved caspase 7 protein expression at 3 to 9 uM measured after 48 hrs by western blot analysis. The note with it: dose 3-9 µM. The assay is classed as functional, cell-based. In outline: (§2)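 MCF-7 and MDA-MB-231 breast cancer cells treated 48 h with a concentration series, then lysed for protein. SDS-PAGE on 5–15% gels, transfer to nitrocellulose. Blocked 2 h in 5% nonfat milk/PBS-0.1% Tween 20, primary antibodies overnight at 4 °C, biotin-conjugated secondary 1 h. X-ray film detection with densitometric quantification.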

Assay [4] has as its system MDA-MB-231. Put plainly: Cell cycle arrest in human MDA-MB-231 cells assessed as accumulation at G2/M phase at 9 uM measured after 48 hrs by propidium iodide staining based flow cytometry (reference value: 15.46 %). The assay is classed as functional.
Assay [5] concerns MCF7. Nature of the assay: Induction of apoptosis in human MCF7 cells assessed as increase in cleaved PARP protein expression at 4 uM measured after 48 hrs in presence of cdc25c inhibitor, NSC663284 by western blot analysis. The class given is functional, cell-based. In outline:
(§3)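 Four arms per cell line: untreated, test compound, 0.3 µM NSC663284 alone, and combination. Proteins harvested after 48 h and resolved by SDS-PAGE on 5–15% gels, transferred to nitrocellulose. Blocked 2 h in milk/PBS-Tween, primary antibodies overnight at 4 °C, biotin-conjugated secondary. Read on X-ray film with densitometry.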

For assay [6], the system named is MDA-MB-231. Put plainly: Induction of apoptosis in human MDA-MB-231 cells assessed as early apoptotic cells at 9 uM measured after 48 hrs in presence of cdc25c inhibitor, NSC663284 by AnnexinV-FITC/PI staining based flow cytometry (reference value: 7.4%). The class given is functional.
Assay [7] deals with MDA-MB-231. Nature of the assay: Induction of apoptosis in human MDA-MB-231 cells assessed as increase in cleaved caspase 3 protein expression at 3 to 9 uM measured after 48 hrs by western blot analysis. The note with it: dose 3-9 µM. The assay is classed as functional, cell-based. Summed up: as §2
Assay [8] concerns MDA-MB-231. Put plainly: Cell cycle arrest in human MDA-MB-231 cells assessed as accumulation at G1 phase at 6 uM measured after 48 hrs by propidium iodide staining based flow cytometry (reference value: 46.28 %). The class given is functional.
Assay [9] relates to MCF7. Nature of the assay: Induction of apoptosis in human MCF7 cells assessed as late apoptotic cells at 1 uM measured after 48 hrs by Annexin V-FITC/propidium iodide staining based flow cytometric analysis (reference value: 0.6 %). The class given is functional.
The subject of assay [10] is MDA-MB-231. Put plainly: Induction of DNA damage in human MDA-MB-231 cells assessed as increase in Chk2 protein expression at 3 to 9 uM measured after 48 hrs by western blot analysis. The assay is classed as functional, cell-based. The note with it: dose 3-9 µM. In outline:
(§4)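 Cells exposed to graded concentrations for 48 h, then proteins extracted. Run on SDS-PAGE (5–15% gels) and transferred to nitrocellulose. Blocked 2 h in 5% nonfat milk in PBS/0.1% Tween 20, primary antibody overnight at 4 °C, biotin-conjugated secondary 1 h. Visualized on X-ray film with densitometric quantitation; three independent experiments.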

Assay [11] deals with MDA-MB-231. Nature of the assay: Induction of G2/M phase cell cycle arrest in human MDA-MB-231 cells assessed as decrease in p-cdc2 protein expression at 3 to 9 uM measured after 48 hrs by western blot analysis. The class given is functional, cell-based. The note with it: dose 3-9 µM. Summed up:
as §4

For assay [12], the system named is MDA-MB-231. Nature of the assay: Potency index, ratio of 5-FU IC50 to test compound IC50 for anticancer activity against human MDA-MB-231 cells measured after 72 hrs by MTT assay. The class given is functional. In outline:
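MTT assay: 3000 exponentially growing cells per well, 12 h at 37 °C. Medium replaced with compound at a range of concentrations for 72 h. MTT (5 mg/mL stock) added for 4 h, formazan dissolved in DMSO. Absorbance read at 570 nm (reference 630 nm); percent inhibition gives IC50. Index is 5-FU IC50 divided by test-compound IC50.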
Background: Formazan colour is commonly taken as a measure of viable cells.

For assay [13], the system named is MDA-MB-231. Put plainly: Induction of apoptosis in human MDA-MB-231 cells assessed as increase in Noxa protein expression at 3 to 9 uM measured after 48 hrs by western blot analysis. The note with it: dose 3-9 µM. The class given is functional, cell-based. In outline: as §2
Assay [14] deals with MDA-MB-231. Nature of the assay: Induction of DNA damage in human MDA-MB-231 cells assessed as increase in Chk1 protein expression at 3 to 9 uM measured after 48 hrs by western blot analysis. The assay is classed as functional, cell-based. The conditions noted are these: dose 3-9 µM. Summed up: as §4
Assay [15] deals with MDA-MB-231. Nature of the assay: Induction of apoptosis in human MDA-MB-231 cells assessed as increase in Bad protein expression at 3 to 9 uM measured after 48 hrs by western blot analysis. The class given is functional, cell-based. The conditions noted are these: dose 3-9 µM. In outline:
as §2

For assay [16], the system named is MCF7. Nature of the assay: Induction of G2/M phase cell cycle arrest in human MCF7 cells assessed as downregulation of p-cdc2 protein expression at 4 uM measured after 48 hrs in presence of cdc25c inhibitor, NSC663284 by western blot analysis. The assay is classed as functional, cell-based. In outline:
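Four groups (untreated, test compound, 0.3 NSC663284, combination) treated 48 h before protein extraction. Lysates resolved by SDS-PAGE (5–15%) and blotted to nitrocellulose. Blocked 2 h in 5% milk/PBS-0.1% Tween 20, primary antibody overnight at 4 °C, biotinylated secondary 1 h. Detected on X-ray film and quantified by densitometry.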

The subject of assay [17] is MCF7. Put plainly: Cell cycle arrest in human MCF7 cells assessed as accumulation at G1 phase at 1 uM measured after 48 hrs by propidium iodide staining based flow cytometry (reference value: 70.09 %). The assay is classed as functional.
Assay [18] has as its system MCF7. Put plainly: Induction of apoptosis in human MCF7 cells assessed as early apoptotic cells at 4 uM measured after 48 hrs in presence of cdc25c inhibitor, NSC663284 by AnnexinV-FITC/PI staining based flow cytometry (reference value: 0.9%). The class given is functional.
Assay [19] concerns MCF7. Nature of the assay: Inhibition of PI3K/AKT signalling pathway in human MCF7 cells assessed as downregulation of 85ap-PI3K expression at 1 to 4 uM measured after 48 hrs by Western blot analysis. The assay is classed as cell-based. The conditions noted are these: dose 1-4 µM. In outline:
as §1

In assay [20] the test system is MDA-MB-231. Put plainly: Cell cycle arrest in human MDA-MB-231 cells assessed as accumulation at G2/M phase at 3 uM measured after 48 hrs by propidium iodide staining based flow cytometry (reference value: 15.46 %). The class given is functional.
For assay [21], the system named is MDA-MB-231. Put plainly: Induction of mitochondrial membrane potential loss in human MDA-MB-231 cells assessed as red fluorescence intensity at 9 uM measured after 48 hrs by JC1 staining-based flow cytometry analysis (reference value: 99.2 %). The class given is functional.
The test system of assay [22] is MCF7. Put plainly: Cell cycle arrest in human MCF7 cells assessed as accumulation at G2/M phase at 1 uM measured after 48 hrs by propidium iodide staining based flow cytometry (reference value: 0.01 %). The assay is classed as functional.
In assay [23] the test system is MCF7. Put plainly: Induction of apoptosis in human MCF7 cells assessed as increase in cleaved caspase 7 protein expression at 4 uM measured after 48 hrs in presence of cdc25c inhibitor, NSC663284 by western blot analysis. The assay is classed as functional, cell-based. Summed up: as §3

Structures are written as SMILES. The source made the active and inactive calls. The rule behind the calls is not given here.

Take `C[C@H]1O[C@@H](n2cnc3c(N)nc(F)nc32)[C@H](O)[C@H]1OCP(=O)([O-])[O-].[Na+].[Na+]`: the inhibition entry in [1] and in [19] was “Active” each time. For the same compound, the Activity worked out at 31.16% in assay [2]; 31.49% in [4]; 5.1% in [6]; 37.3% in assay [8]; 4.6% in assay [9]; 63.54% in [17]. For the same compound, the Activity is 8.6% in [18], 20.27% in [20], 37% in assay [21] and 16.26% in assay [22]. For the same compound, the outcome in [3], in [7], in assay [10], in assay [11], in assay [13] and in [14] was Active. Also, the result in [15] was Active. The result in [5], in [16] and in assay [23] was inactive. The “Ratio IC50” value in [12] amounted to 47.
